RGS4 inh = RGS4 inhibitors, primary screen, cell-based, HEK293 M3R inducible RGS4, calcium flux; Regulator of G-protein signaling 4 (Homo sapiens), P49798; Fluo-4 calcium flux; hits give high values; triggered by carbachol at its EC20; B-score at 10 µM; 310,000 tested, 0.45% active; AID 463165, 2010;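 active = B-score, a plate-corrected calcium signal, over three deviations above library mean, with baseline fluorescence within five deviations of library mean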;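 also: RGS4 expression induced by doxycycline in cells with stable M3 receptor; B-score is computed from the integrated fluorescence ratio over baseline after carbachol; higher B-score means a larger calcium signal and so more RGS4 inhibition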
Target sequence (P49798 whole entry, looked up): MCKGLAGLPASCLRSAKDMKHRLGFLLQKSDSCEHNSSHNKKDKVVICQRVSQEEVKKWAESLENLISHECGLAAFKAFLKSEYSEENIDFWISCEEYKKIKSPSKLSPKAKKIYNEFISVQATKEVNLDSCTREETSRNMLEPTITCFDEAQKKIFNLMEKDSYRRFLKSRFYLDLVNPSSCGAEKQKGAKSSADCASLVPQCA
MrgX1 antagonist = antagonists of human MrgX1 receptor, primary screen, HEK293 cells, Fluo-4 calcium flux. Mas-related G-protein coupled receptor member X1 (Homo sapiens), Q96LB2. BAM8-22 antagonism; hits give low values. B-score at 10 µM. 310,000 tested, 1.3% active;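 active = calcium-response B-score plate-corrected more than 3 library SD below zero, starting fluorescence within 5 deviations, no agonist response on first addition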;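 also: peak minus trough fluorescence over baseline after final BAM8-22 challenge near maximal dose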
Target sequence (Q96LB2 whole entry, looked up): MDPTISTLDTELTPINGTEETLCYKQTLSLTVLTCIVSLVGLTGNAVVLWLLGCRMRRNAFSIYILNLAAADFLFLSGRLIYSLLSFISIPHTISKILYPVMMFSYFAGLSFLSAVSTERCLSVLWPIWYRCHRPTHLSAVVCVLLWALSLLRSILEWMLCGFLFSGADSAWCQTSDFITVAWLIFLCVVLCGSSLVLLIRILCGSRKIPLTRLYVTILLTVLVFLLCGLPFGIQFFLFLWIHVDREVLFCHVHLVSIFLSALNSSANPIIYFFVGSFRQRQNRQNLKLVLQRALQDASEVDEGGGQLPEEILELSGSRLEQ
MrgX1 agonist = agonists of human MrgX1 receptor, primary screen, HEK293 cells, Fluo-4 calcium flux. B-score at 10 µM. Mas-related G-protein coupled receptor member X1 (Homo sapiens), Q96LB2. AID 588627, 2011. Fluo-4 calcium fluorescence, agonist mode; hits give high values. 310,000 tested, 0.44% active;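 active = calcium response B-score plate-corrected fluorescence ratio at least 3 library SD, with starting fluorescence B-score inside 5 SD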
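Material: MrgX1-expressing HEK293 cells / Dosing: compound as first of three additions / Incubation: overnight seeding, then 1 h dark dye loading / Signal: Fluo-4 NW calcium fluorescence / Evaluation: B-scored fluorescence response ratio / Benchmarks: positive and negative control wells on each plate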
RGS4 pot = RGS4 potentiators or activators, primary screen, cell-based, HEK293 M3R inducible RGS4, calcium flux; carbachol calcium flux Fluo4; hits give low values; B-score at 10 µM; 310,000 tested, 0.92% active; AID 463111, 2010;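 active = B-score of the integrated calcium signal more than 4 SD below the library mean, with starting fluorescence not abnormally high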;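 also: negative B-score means reduced calcium response which marks RGS4 activation or potentiation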
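Detection: kinetic calcium fluorescence imaging with Fluo4-AM dye, 2 µM / Material: HEK293 cells with stable M3R and inducible RGS4 / Schedule: recording 10 s baseline at 1 Hz, 100 s post-agonist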
MrgX1 allo act = positive allosteric modulators of MrgX1, primary screen, HEK293 cells, Fluo-4 calcium flux | Mas-related G-protein coupled receptor member X1 (Homo sapiens), Q96LB2 | FDSS; hits give high values | B-score at 10 µM | 310,000 tested, 0.63% active | AID 588675, 2011;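 active = plate-corrected calcium response at least 3 library SD above typical, normal starting fluorescence, not activating the receptor alone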;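 also: compound read alongside a low EC10 to EC30 dose of BAM8-22 agonist; peak minus trough fluorescence over baseline measured at the second addition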
* = called active by the depositor; i = inactive; . = no result shown. Hits are enriched below; roughly 3.5% of the tested compounds scored in any of these assays.

SMILES | RGS4 inh | MrgX1 antagonist | MrgX1 agonist | RGS4 pot | MrgX1 allo act
COc1ccccc1OCCCN1C(=O)C(=O)c2cccc(C)c21 | i | i | 28.2* | i | i
Cc1ccc(NC(=O)CSc2nc3c(c(=O)[nH]2)CCC3)cc1C | i | i | i | i | i
COc1ccccc1/C=N/OCC(=O)NCc1ccc2c(c1)OCO2 | i | i | i | i | i
CCCNC(=O)Cn1c(=O)/c(=C\c2ccc(-c3cccc([N+](=O)[O-])c3)o2)s/c1=C\C(=O)C(C)(C)C | i | -6.84* | i | i | i
CCOC(=O)N1CCN(C(=O)c2ccccc2Oc2ccccc2)CC1 | i | i | i | i | i
Cn1c(=O)c(NCCO)c2c3c(cccc31)C(=O)c1ccccc1-2 | i | i | i | -11.6* | i
COCCN=c1scc(-c2ccc3c(c2)NC(=O)CO3)n1/N=C(\C)c1ccc(O)cc1 | i | -5.38* | i | i | i
COc1cc2cc(C(c3nnnn3C3CCCC3)N(C)C3CCCCC3)c(=O)[nH]c2cc1OC (centres undefined) | i | i | i | i | i
O=[N+]([O-])c1cc(Br)c(Nc2ccccc2)c([N+](=O)[O-])c1 | i | i | i | i | 6.55*
CC[C@H]1OC(=O)[C@H](C)[C@@H](O[C@H]2C[C@@](C)(OC)[C@@H](O)[C@H](C)O2)[C@H](C)[C@@H](O[C@@H]2O[C@H](C)C[C@H](N(C)C)[C@H]2O)[C@](C)(O)C[C@@H](C)C(=O)[C@H](C)[C@@H](O)[C@]1(C)O | i | i | i | i | i
O=[N+]([O-])c1ccccc1/C=N\N1CCN(c2ccccc2)CC1 | i | i | i | i | 6.92*
COc1ccccc1/C=C/C(=O)OCC(=O)NNC(=O)c1ccccc1 | i | -5.21* | i | i | i
Cc1ccc(CN2C(=O)N/C(=C\c3ccc(N4CCOCC4)cc3)C2=O)cc1 | i | i | i | i | i
O=C(NN1C(=O)C2C3C=CC(C3)C2C1=O)c1ccccc1 (centres undefined) | i | i | i | i | i
Cc1nnc(SCC(=O)NNC(=O)c2ccc(Br)cc2)n1C | i | i | i | i | i
CC1(C)CC(=O)C(C=NCCCN2CCOCC2)=C(O)C1 | i | i | i | i | i
COc1ccc(-c2n[nH]c(C)c2-c2ccc(Cl)cc2)c(O)c1 | i | i | i | i | i
COc1ccccc1/C=C/C(=O)N1CCOCC1 | i | i | i | -7.78* | i
CC(=O)NCC(=O)N(c1c(C)n(C)n(-c2ccccc2)c1=O)C1(C(=O)NC2CCCC2)CCCCC1 | i | i | i | i | 14.8*
Cc1ccc2c(c1)C(O)(c1c(C)[nH]c3ccccc13)C(=O)N2 (centres undefined) | 6.31* | i | i | i | i
Cc1nn(CC(=O)O)c2ccccc12 | i | i | i | i | i
O=C(C1CCCN1S(=O)(=O)c1cccc2nsnc12)N1CCN(c2ccccc2)CC1 (centres undefined) | i | i | i | i | i
O=C(O)CCC(=O)N1CCN(Cc2ccc3c(c2)OCO3)CC1 | i | i | i | i | i
CN(C)S(=O)(=O)N1CCCC(C(=O)c2ccc(C(F)(F)F)cc2)C1 (centres undefined) | i | i | i | i | i
COC(=O)[C@@]1(Cc2ccc(F)cc2)[C@H]2c3cc(C(=O)N(C)C)n(Cc4ccc(OC)c(OC)c4)c3C[C@H]2CN1C(=O)c1ccccc1 | i | i | i | i | i
SMILES | RGS4 inh | MrgX1 antagonist | MrgX1 agonist | RGS4 pot | MrgX1 allo act
c1csc(-c2ccc3ccccc3n2)c1 | i | i | i | i | i
NC(=O)N=Nc1c(O)[nH]c2ccc([N+](=O)[O-])cc12 | i | i | i | i | i
Cc1ccccc1-c1cc(C(=O)N2CCCC2)c2ccccc2n1 | i | i | i | i | i
Cc1ccc(OCC(=O)NNC(=O)C2CCN(c3ncnc4sc(C)c(C)c34)CC2)cc1 | i | i | i | i | i
CCOC(=O)c1cnc2ccc(C)cc2c1Sc1ccccc1 | i | i | i | i | i
COc1ccc(S(=O)(=O)N2CCOC2CNC(=O)C(=O)NCCN(C)C)cc1 (centres undefined) | i | i | i | i | i
COc1ccc(N2CCN(Cc3cc4c(cc3Br)OCCO4)CC2)cc1 | i | i | i | -7* | i
CCOc1ccc(NC(=O)CN(C)CC(=O)Nc2ccc(Br)cc2F)cc1OCC | i | i | i | i | i
CCN(CC)c1ccc(/C=C(\C#N)C(N)=S)cc1 | i | i | i | i | i
CN(C)[C@@H]1CCC[C@@H]1OC(=O)C(c1ccccc1)c1ccccc1 | i | i | i | -7* | i
N#C/C(=C\c1ccc(Cl)cc1)c1nc(-c2ccco2)cs1 | i | -6.19* | i | i | i
CC(=O)c1sc(NC(=O)C2COc3ccccc3O2)nc1C (centres undefined) | i | i | i | i | i
c1ccc(-c2ccccc2OCCCCN2CCCCCC2)cc1 | i | i | i | -6.99* | i
CC(=O)c1cccc(Nc2nc(-c3sc(N)nc3C)cs2)c1 | i | i | i | -7.22* | i
CC(C)Cc1c(O)nc(SCC(=O)N2CCCCCC2)[nH]c1=O | i | i | i | i | i
CCOCCOC(=O)C(C)Oc1ccc(Oc2ncc(Cl)cc2Cl)cc1 (centres undefined) | i | i | i | i | i
CCc1sc(N2C(=O)C3C4CCC(C4=C(C)C)C3C2=O)nc1-c1ccccc1 (centres undefined) | i | i | i | -7.46* | i
CCOc1ccc(CCNC(=O)c2ccc3c(=O)[nH]c4c(C(=O)NC(C)C)sc(=S)n4c3c2)cc1 | i | -9.2* | i | i | i
CN(C)CCNC(=O)C(c1ccccc1)c1ccccc1 | i | i | i | i | i
COc1ccc(/C=C/C(=O)Nc2sc3c(c2C(=O)NCc2cccnc2)CCCC3)cc1 | i | i | i | -8.72* | i
CC(C)CN(CC(C)C)S(=O)(=O)N1CCC(C(=O)NCCc2ccc(Cl)cc2)CC1 | i | -7.56* | i | i | i
COc1ccc(C2CC2C(C)=O)cc1 (centres undefined) | i | i | 30.3* | i | i
CC1CCN(CC(=O)Nc2ccccc2Sc2ccccc2)CC1 | i | i | i | -7.37* | i
